This is an account of results in ChEMBL document CHEMBL1127084, “Synthesis and structure-activity studies of a series of [(hydroxybenzyl)amino]salicylates as inhibitors of EGF receptor-associated tyrosine kinase activity” (J Med Chem, 1993).

Experiment [1] can be described thus: Inhibition of tyrosine kinase activity in ER 22 membrane fraction by competition with the RRSrc peptide using [32P]-gamma ATP as radioligand. In kind it is cell membranes. An outline of the steps:
(§1)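 Enzyme source was membrane fractions of ER 22 cells (CCL 39 cells transfected with EGF receptor). Inhibitors were added at various concentrations and phosphorylation of the peptide was measured.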

A short description of experiment [2]: Inhibition of ER22 EGF-receptor expressing cell membrane tyrosine kinase activity at 100 uM.
Experiment [3] concerns the target Epidermal growth factor receptor (Homo sapiens) (UniProt P00533). The note with it: ER22; 20 uM.
Experiment [4] is described as follows: Inhibition of ER22 EGF-receptor expressing cell membrane tyrosine kinase activity. Summed up:
as §1

The target in experiment [5] is Epidermal growth factor receptor (Homo sapiens) (UniProt P00533). The note with it: ER22; 10 uM.
Epidermal growth factor receptor (Homo sapiens), sequence (P00533 whole entry): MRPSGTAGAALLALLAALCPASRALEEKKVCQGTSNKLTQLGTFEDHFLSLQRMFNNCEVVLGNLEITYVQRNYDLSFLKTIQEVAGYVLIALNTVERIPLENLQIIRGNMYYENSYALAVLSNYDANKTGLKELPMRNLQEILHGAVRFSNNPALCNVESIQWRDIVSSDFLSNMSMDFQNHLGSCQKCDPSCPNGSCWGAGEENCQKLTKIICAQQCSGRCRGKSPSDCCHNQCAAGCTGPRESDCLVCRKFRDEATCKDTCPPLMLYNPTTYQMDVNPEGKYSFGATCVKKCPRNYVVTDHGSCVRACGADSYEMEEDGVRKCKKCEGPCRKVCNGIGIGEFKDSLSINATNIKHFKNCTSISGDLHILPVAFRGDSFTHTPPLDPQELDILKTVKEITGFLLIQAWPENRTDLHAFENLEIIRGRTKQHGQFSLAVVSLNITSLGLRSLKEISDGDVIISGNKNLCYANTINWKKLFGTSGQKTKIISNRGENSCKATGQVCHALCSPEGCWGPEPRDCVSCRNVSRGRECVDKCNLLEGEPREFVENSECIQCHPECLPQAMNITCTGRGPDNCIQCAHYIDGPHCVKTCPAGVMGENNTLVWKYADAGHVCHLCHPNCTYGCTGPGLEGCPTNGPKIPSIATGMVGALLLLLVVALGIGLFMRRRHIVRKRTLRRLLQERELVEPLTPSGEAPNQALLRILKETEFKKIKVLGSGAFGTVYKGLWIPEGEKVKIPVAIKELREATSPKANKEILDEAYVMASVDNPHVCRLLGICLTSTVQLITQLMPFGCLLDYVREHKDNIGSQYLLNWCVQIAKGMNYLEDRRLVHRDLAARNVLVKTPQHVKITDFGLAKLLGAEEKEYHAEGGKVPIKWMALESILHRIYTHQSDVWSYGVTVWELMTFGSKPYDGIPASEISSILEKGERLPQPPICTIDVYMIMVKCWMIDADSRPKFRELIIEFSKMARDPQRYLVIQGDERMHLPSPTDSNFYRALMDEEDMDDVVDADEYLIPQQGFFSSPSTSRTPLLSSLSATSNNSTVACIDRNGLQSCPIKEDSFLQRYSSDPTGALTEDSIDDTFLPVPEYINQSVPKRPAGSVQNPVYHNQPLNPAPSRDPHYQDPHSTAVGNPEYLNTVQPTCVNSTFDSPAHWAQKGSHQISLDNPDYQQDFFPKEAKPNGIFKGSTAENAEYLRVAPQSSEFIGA

Each structure is given as a SMILES string.

In the case of `COC(=O)c1cccc(NCc2cc(O)ccc2O)c1`, the concentration for half-maximal inhibition (IC50) in experiment [1] came out at 1.6 µM.
In turn, `COC(=O)c1cc(NCc2cccc(O)c2)ccc1O` registered an inhibition in experiment [2] of 37%.
As for `COC(=O)c1cc(/N=C/c2cc(O)ccc2O)ccc1OC`, the IC50 in experiment [1] is over 100 µM.
In experiment [1], `COC(=O)c1cc(NCc2ccccc2O)ccc1O` came in with an IC50 of 45 µM.
In turn, `COC(=O)c1cc(/N=C/c2ccc(O)c(O)c2)ccc1O` came in with an inhibition in experiment [3] of 37%. The IC50 in experiment [1] was found to be 10 µM.
The corresponding values for `COC(=O)c1cc(/N=C/c2ccc(O)cc2O)ccc1O` are 65% and over 100 µM.
In turn, `O=C(O)c1cc(/N=C/c2cc(O)ccc2O)ccc1O` had a half-maximal inhibitory concentration (IC50) in experiment [1] of 5 µM.
Still for that read-out and setting: the value for `COC(=O)c1cc(NCc2cc(O)ccc2O)ccc1O` was 0.6 µM; that for `O=C(O)c1cccc(NCc2cc(O)ccc2O)c1` was 2.4 µM.
With `COC(=O)c1cc(/N=C/c2cc(O)ccc2O)ccc1O`, in experiment [1], the IC50 amounted to 100 µM.
The same measure, in the same setting: as for `COC(=O)c1ccc(/N=C/c2cc(O)ccc2O)cc1O`, the figure is over 10 µM; as for `COC(=O)c1cc(NCc2cc(O)ccc2O)ccc1OC`, 5 µM.
Still for that read-out and setting: as for `O=C(O)c1cccc(/N=C/c2cc(O)ccc2O)c1`, the figure is over 10 µM; as for `COC(=O)c1cc(/N=C/c2ccc(O)cc2)ccc1O`, over 10 µM.
In turn, `COC(=O)c1cc(NCc2ccc(O)cc2)ccc1O` came in with an IC50 in experiment [4] of over 10 µM.
`COC(=O)c1cc(/N=C/c2cc(OC)ccc2OC)ccc1O` showed a concentration for half-maximal inhibition (IC50) in experiment [1] of over 10 µM. The molecule further came in with an inhibition in experiment [5] of 14%.
`COC(=O)c1cc(/N=C/c2ccccc2O)ccc1O` showed a half-inhibitory concentration (IC50) in experiment [1] of over 100 µM.
The same measure, in the same setting: the value for `O=C(O)c1cc(NCc2ccccc2O)ccc1O` was 25 µM; that for `COC(=O)c1ccc(NCc2cc(O)ccc2O)cc1O` was 0.2 µM.
Molecule `COC(=O)c1cc(NCc2cc(OC)ccc2OC)ccc1O` displayed an inhibition in experiment [3] of 18%. In experiment [1], this molecule returned an IC50 of over 100 µM.
For `COC(=O)c1cc(/N=C/c2cccc(O)c2)ccc1O`, in that order: 20% and over 100 µM.
In the case of `O=C(O)c1cc(/N=C/c2ccccc2O)ccc1O`, the IC50 in experiment [1] is over 100 µM.

The IC50 is the midpoint of a concentration-inhibition curve. The low end stands for greater potency, the high end for weaker potency. In general, inhibition refers to the change of the read-out against control, counted positive when it falls. Read a low inhibition as little suppression.
